# Test results published in article PMC6404779 (Nature medicine, 2018).
# Experiments:
# BRAF V600E monomers = assay: ERK signaling in SKBR3 cells ectopically expressing RAF proteins; type: cell-based; settings: 1hr
# How it was run: (§1)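 SKBR3 cells (DMEM/F12 + 10% FBS) were transfected the day after seeding (Lipofectamine 2000, DNA:lipid 1:3) with plasmids for the indicated RAF proteins or empty pcDNA3. After 24 h, RAF-transfected cells got 1 uM lapatinib to suppress endogenous RAF activity; vector cells got DMSO. Test compound was then added at increasing doses for 1 hr. Protein expression and phosphorylation were read by Western blot; 3–4 independent repeats.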
# CRAF knockout MEF cells = assay: p-MEK/p-ERK in RAF knockout MEF cells; type: cell-based, Mouse; settings: 1hr
# How it was run: (§2)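 Wild-type control MEFs and ARAF, BRAF or CRAF knockout MEFs (from a conditional RAF knockout line) were exposed 1 hr to increasing test compound concentrations. Western blot measured p-MEK, MEK, p-ERK and ERK. p-MEK/MEK and p-ERK/ERK were quantified by densitometry, normalized to untreated cells and plotted as response curves (mean±s.d.). Cellular experiments were repeated at least three times.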
# [1] = system: RAS-independent truncated CRAF (Cat C) homodimers; assay: RAF dimer immunoprecipitation in 293H; type: cell-based; settings: concentrations as high as 10uM
# How it was run: (§3)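 293H cells with inducible NRAS Q61K co-expressed V5- and FLAG-tagged pairs: BRAF/BRAF, p61 BRAF/p61 BRAF, CRAF-V5/BRAF-FLAG, catC-V5/p61 BRAF-FLAG, CRAF/CRAF or catC/catC. Cells were exposed 1 hr to increasing test compound concentrations, and lysates were immunoprecipitated with anti-V5 agarose. Blots were probed with anti-V5/anti-FLAG. Pulled-down tagged proteins were quantified by densitometry, normalized to untreated cells and plotted as response curves; 3 independent repeats.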
# [2] = system: WT RAF driven by either WT or mutant RAS (A549, SK-MEL-285, BEAS-2B and melanocytes); assay: ERK signaling in a panel of cell lines, 1 hour; type: cell-based
# How it was run: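 Cells cultured as follows: SK-MEL-285 in RPMI with 10% FBS; BEAS-2B in BEBM medium; primary melanocytes in Dermal cell basal medium with melanocyte growth kit; A549 in DMEM with glutamine, antibiotics and 10% FBS. Pathway status read by Western blot for p-MEK1/2, p-ERK1/2, MEK1/2 and ERK1/2 (primary 1:1,000; HRP secondary 1:5,000). Cellular experiments repeated at least three times.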
# A375 Xenograft tumors = assay: ERK pathway inhibition in A375 xenograft tumors after a single dose; type: in vivo, Mice; settings: single dose of 50mg/kg
# [3] = target: RAS-dependent full length CRAF dimers (Homo sapiens, UniProt P04049); assay: RAF dimer immunoprecipitation in 293H; type: cell-based; settings: concentrations as high as 10uM
# How it was run: as §3
# [4] = system: RAF-null MEFs expressing ARAF; assay: ERK signaling in RAF-null MEFs expressing one RAF isoform; type: cell-based, Mouse; settings: 1hr
# How it was run: (§4)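 RAF-less MEFs came from Araflox/lox;Braflox/lox;Craflox/lox;RERT ert/ert MEFs. Doxycycline-inducible wild-type ARAF, BRAF or CRAF was transduced retrovirally without 4-OHT and selected with puromycin/hygromycin. Cells were then infected with Adeno-Cre (MOI 100) and cultured in 1 uM 4-OHT plus 50 ng/ml doxycycline. GFP-positive cells were sorted after 2 weeks. Loss of endogenous RAF and induced expression were confirmed by genomic PCR and Western blot.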
# [5] = PLX8394 concentration in tumor samples; type: in vivo, Mice; settings: single dose of 50mg/kg (i.p.), A375 xenograft tumor tissue
# How it was run: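 Melanoma xenograft tumours were collected at several time points after a single 50 mg/kg dose. Fresh tissue (50–150 mg) was snap-frozen in an ethanol–dry ice bath, homogenised and protein-precipitated. Samples were quantified by LC-MS/MS with an internal standard and a 15–50000 ng/mL calibration range. Standards were made by spiking untreated homogenate, and QC samples spanned the range.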
# [6] = system: Class 2 BRAF mutant homodimers; assay: RAF dimer immunoprecipitation in 293H cells; type: cell-based; settings: 1hr, increasing doses
# [7] = system: Class 3 mutants (H508 and H1666); assay: ERK signaling in a panel of cell lines, 1 hour; type: cell-based
# BRAF/CRAF dimers = BRAF/CRAF dimers (Homo sapiens, UniProt P04049); assay: RAF dimer immunoprecipitation in 293H; type: cell-based
# How it was run: as §3
# BRAF G466V PDX tumors = assay: Colorectal cancer PDX model; type: in vivo, NSG mice; settings: Cetuximab 50 mg/kg IP twice weekly, vemurafenib 75 mg/kg BID, PLX8394 50 mg/kg BID
# [8] = system: WT RAS/RAF (primary keratinocytes); assay: p-ERK Western blot, 1 hr drug treatment; type: cell-based; settings: Keratinocyte, read-out: IC50 for p-ERK in keratinocytes
# How it was run: (§5)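 SK-MEL-2 (RPMI, 10% FBS) or primary keratinocytes (Dermal Cell Basal Medium + keratinocyte growth kit) were exposed 1 hr to 0–30,000 nM compound (nine points, 10 to 30,000 nM). Lysates were Western blotted, and p-ERK/total ERK was quantified by densitometry and normalized to untreated cells. IC50 is the concentration giving 50% inhibition on the response curve; n=4, mean±s.d.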
# [9] = system: HeLa cells (WT RAS and RAF) with CRAF overexpression; assay: ERK signaling in HeLa cells stably expressing RAF; type: cell-based; settings: 1hr
# [10] = system: BRAF V600E monomers (SK-MEL-239); assay: p-ERK Western blot, 1 hr drug treatment; type: cell-based; settings: p-ERK/total ERK by densitometry, calculated from the curves in Figure 1
# How it was run: (§6)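 SK-MEL-239 and SK-MEL-239 C4 cells (DMEM, glutamine, antibiotics, 10% FBS) were exposed 1 hr to 0–30,000 nM test compound (0,10,30,100,300,1000,3000,10,000, 30,000 nM). Whole-cell lysates were Western blotted, and p-ERK/total ERK was quantified by densitometry and normalized to untreated cells. IC75 is the concentration giving 75% inhibition on the response curve; 4 independent repeats, mean±s.d.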
# [11] = system: RAF-null MEFs expressing BRAF; assay: ERK signaling in RAF-null MEFs expressing one RAF isoform; type: cell-based, Mouse; settings: 1hr
# How it was run: as §4
# [12] = target: RAS-dependent full length BRAF/BRAF dimers (Homo sapiens, UniProt P15056); assay: RAF dimer immunoprecipitation in 293H; type: cell-based
# [13] = system: A375 cells with overexpression of BRAF V600E; assay: A375 xenograft with doxycycline-induced BRAF V600E overexpression; type: in vivo, nude mice; settings: vemurafenib 75mg/kg BID, PLX8394 50mg/kg BID
# How it was run: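 A375 cells carrying a retroviral tet-regulated BRAF V600E or NRAS Q61K construct (kept in 50 ug/ml hygromycin and 0.2 ug/ml puromycin). 5 million cells were injected s.c. into nude mice fed doxycycline food. At 100 mm3, mice stayed on doxycycline food and received vehicle, reference RAF inhibitor 75 mg/kg BID or test compound 50 mg/kg BID. Tumour size was tracked (n=5; mean±s.d.; two-tailed unpaired t-test).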
# [14] = system: HeLa cells (WT RAS and RAF) with BRAF overexpression; assay: ERK signaling in HeLa cells stably expressing RAF; type: cell-based; settings: 1hr
# [15] = system: Class 1 (BRAF V600 mutants) monomers (A375, SK-MEL-239 and MDST-8); assay: ERK signaling in a panel of cell lines, 1 hour; type: cell-based
# p61 WT BRAF dimers = assay: ERK signaling in SKBR3 cells ectopically expressing RAF proteins; type: cell-based; settings: 1hr
# How it was run: as §1
# [16] = system: BRAF K601E CRC PDX tumors; assay: Colorectal cancer PDX model; type: in vivo, NSG mice; settings: vemurafenib 75mg/kg BID, PLX8394 50mg/kg BID
# [17] = system: RAF-null MEFs expressing CRAF; assay: ERK signaling in RAF-null MEFs expressing one RAF isoform; type: cell-based, Mouse; settings: 1hr
# How it was run: as §4
# [18] = system: Class 2 BRAF mutants (SK-MEL-239 C4, SK-MEL-246, JVM-3, and 22RV1); assay: ERK signaling in a panel of cell lines, 1 hour; type: cell-based
# [19] = system: activated CRAF homodimers; assay: ERK signaling in SKBR3 cells ectopically expressing RAF proteins; type: cell-based; settings: 1hr
# How it was run: as §1
# [20] = system: Class 3 BRAF mutant heterodimers; assay: RAF dimer immunoprecipitation in 293H cells; type: cell-based; settings: 1hr, increasing doses
# p61 BRAF V600E dimers = assay: ERK signaling in SKBR3 cells ectopically expressing RAF proteins; type: cell-based; settings: 1hr
# How it was run: as §1
# BRAF knockout MEF cells = assay: p-MEK/p-ERK in RAF knockout MEF cells; type: cell-based, Mouse; settings: 1hr
# How it was run: as §2
# ARAF knockout MEF cells = assay: p-MEK/p-ERK in RAF knockout MEF cells; type: cell-based, Mouse; settings: 1hr
# How it was run: as §2
# [21] = system: p61 BRAF V600E homodimers (SK-MEL-239 C4); assay: p-ERK Western blot, 1 hr drug treatment; type: cell-based
# How it was run: as §6
# [22] = target: RAS-independent BRAF dimers (p61 BRAF) (Homo sapiens, UniProt P15056); assay: RAF dimer immunoprecipitation in 293H; type: cell-based; settings: read-out: IC50 for decrease of dimer levels, p61 BRAF; 1hr; IP/Western blot
# How it was run: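 293H cells carried doxycycline-inducible NRAS Q61K introduced by retrovirus. They were transfected with Lipofectamine 2000 (DNA:reagent 1:3) to co-express V5- and FLAG-tagged full-length BRAF or p61 BRAF pairs. Cells were exposed to increasing test-compound doses for 1 hr, then lysed, and lysates were immunoprecipitated with anti-V5 agarose (1:200). Blots were probed with anti-V5 and anti-FLAG. Pulled-down FLAG and V5 proteins were quantified by densitometry and normalised to untreated cells.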
# [23] = system: RAS-dependent ARAF homo-or heterodimers; assay: RAF dimer immunoprecipitation in 293H; type: cell-based; settings: 1hr
# [24] = Tolerability in nude mice; type: in vivo; settings: doses up to 100mg/kg daily
# [25] = system: NRAS Q61R activation of WT RAF dimers (SK-MEL-2); assay: p-ERK Western blot, 1 hr drug treatment; type: cell-based; settings: Homo sapiens, SK-MEL-2, read-out: IC50 for p-ERK in SK-MEL-2 cells
# How it was run: as §5
# RAS-dependent full length CRAF dimers, sequence (P04049 whole entry): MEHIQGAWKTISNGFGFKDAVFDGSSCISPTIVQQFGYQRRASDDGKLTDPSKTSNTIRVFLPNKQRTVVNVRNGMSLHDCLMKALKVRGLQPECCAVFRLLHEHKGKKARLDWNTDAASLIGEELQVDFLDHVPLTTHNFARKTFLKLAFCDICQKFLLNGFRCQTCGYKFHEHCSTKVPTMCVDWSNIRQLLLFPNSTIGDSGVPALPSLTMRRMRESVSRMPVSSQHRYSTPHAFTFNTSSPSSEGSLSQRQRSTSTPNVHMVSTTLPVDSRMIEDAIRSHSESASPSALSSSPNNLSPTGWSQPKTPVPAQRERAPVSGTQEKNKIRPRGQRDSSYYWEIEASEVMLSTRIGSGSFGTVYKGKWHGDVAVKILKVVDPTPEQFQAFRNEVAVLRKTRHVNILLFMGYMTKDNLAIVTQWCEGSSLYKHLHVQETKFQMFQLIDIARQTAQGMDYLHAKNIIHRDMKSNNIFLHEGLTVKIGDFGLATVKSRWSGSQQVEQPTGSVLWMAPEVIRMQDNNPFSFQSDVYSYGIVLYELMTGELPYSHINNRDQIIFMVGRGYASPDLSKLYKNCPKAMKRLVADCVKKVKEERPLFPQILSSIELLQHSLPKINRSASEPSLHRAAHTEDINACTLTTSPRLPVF
# RAS-dependent full length CRAF dimers, sequence (P04049 whole entry): as above
# BRAF/CRAF dimers, sequence (P04049 whole entry): as above
smiles,measurement,setting,value
O=C(c1c(F)ccc(NS(=O)(=O)N2CC[C@@H](F)C2)c1F)c1c[nH]c2ncc(-c3cnc(C4CC4)nc3)cc12 [PLX8394],doses required to inhibit BRAF V600E monomers,BRAF V600E monomers,30 to 100 nM
same,"effect on ERK signaling, CRAF-knockout",CRAF knockout MEF cells,inhibited signaling
same,effect on truncated CRAF (Cat C) homodimer levels,[1],no effect
same,effect on ERK signaling in cells with WT RAF,[2],almost no effect on ERK signaling or caused slight activation
same,time of maximum inhibition of signaling after dosing,A375 Xenograft tumors,2 to 7 h
same,time of return of signaling to baseline,A375 Xenograft tumors,≤ 24 h
same,effect on full length CRAF dimer levels,[3],no effect
same,"effect on ERK signaling, cells expressing only ARAF",[4],activated
same,time of highest drug concentrations in melanoma xenografts,[5],7 h
same,disruption of Class 2 BRAF mutant homodimers,[6],disrupts
same,concentrations inhibiting Class 3 mutants driven signaling,[7],1 to 10 µM
same,IC50,BRAF/CRAF dimers,100 to 300 nM
same,response of ERK signaling and tumor growth,BRAF G466V PDX tumors,insensitive
same,IC50,[8],> 20000 nM
same,"effect on ERK signaling, CRAF overexpression",[9],activated the pathway
same,IC75 of p-ERK in SK-MEL-239,[10],39 nM
same,"effect on ERK signaling, cells expressing only BRAF",[11],inhibited
same,IC50,[12],100 to 300 nM
same,time to reduction in BRAF-containing dimers after drug treatment,"[12]; 1uM, 293H cells",≤ 15 min
same,"response of ERK signaling and tumor growth, BRAF V600E amplified",[13],sensitive
same,"effect on ERK signaling, BRAF overexpression",[14],sensitized ERK signaling to inhibition
same,concentrations inhibiting ERK signaling driven by Class 1 monomers,[15],30 to 100 nM
same,doses required to inhibit p61 WT BRAF dimers,p61 WT BRAF dimers,300 to 1000 nM
same,"tumor growth response, single RAF inhibitor",[16],partially inhibited
same,"effect on ERK signaling, cells expressing only CRAF",[17],activated
same,concentrations inhibiting ERK signaling in cells expressing Class 2 BRAF mutants,[18],100 to 1000 nM
same,effect on ERK signaling in cells with activated CRAF homodimers,[19],activated ERK signaling
same,disruption of Class 3 BRAF mutant heterodimers,[20],disrupts
same,doses required to inhibit p61 BRAF V600E dimers,p61 BRAF V600E dimers,100 to 300 nM
same,"effect on ERK signaling, BRAF knocked out",BRAF knockout MEF cells,induced ERK signaling
same,"effect on ERK signaling, ARAF knockout",ARAF knockout MEF cells,minimal effects
same,IC75 of p-ERK in SK-MEL-239 C4,"[21]; 1 hr, p-ERK/total ERK by densitometry, calculated from the curves in Figure 1",158 nM
same,concentration that inhibits p61 dimers,"[21]; SK-MEL-239 C4, 1 hr",100~300 nM
same,IC50,[22],100 to 300 nM
same,disruption of ARAF homo- or heterodimers,[23],didn’t disrupt
same,tolerability,[24],well tolerated
same,IC50,[25],> 20000 nM
